Test results reported in ChEMBL document CHEMBL4680072, “Synthesis and evaluation of a radioiodinated 4,6-diaryl-3-cyano-2-pyridinone derivative as a survivin targeting SPECT probe for tumor imaging” (Bioorg Med Chem Lett, 2016).

Columns and labels:
[1] = Biodistribution in heart of BALB/c nu/nu mouse xenografted with human MDA-MB-231 cells at 7.4 kBq, iv using [125I] labeled compound measured after 60 mins by gamma counter method; type: ADME, organism-based; details: in vivo, 1 h
Outline: (§1)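 Radioactivity in each excised tissue is expressed as percent injected dose per gram (% ID/g). Each value is the mean (SD) of three tumor-bearing mice per time point (n = 3).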

[2] = Biodistribution in muscle of BALB/c nu/nu mouse xenografted with human MDA-MB-231 cells at 7.4 kBq, iv using [125I] labeled compound measured after 180 mins by gamma counter method; type: ADME, organism-based, Muscle tissue; details: in vivo, 3 h; outline: as §1
[3] = Biodistribution in lung of BALB/c nu/nu mouse xenografted with human MDA-MB-231 cells at 7.4 kBq, iv using [125I] labeled compound measured after 60 mins by gamma counter method; type: ADME, organism-based; details: in vivo, 1 h; outline: as §1
[4] = Biodistribution in spleen of BALB/c nu/nu mouse xenografted with human MDA-MB-231 cells at 7.4 kBq, iv using [125I] labeled compound measured after 30 mins by gamma counter method; type: ADME, organism-based; details: in vivo, 0.5 h; outline: as §1
[5] = Biodistribution in kidney of BALB/c nu/nu mouse xenografted with human MDA-MB-231 cells at 7.4 kBq, iv using [125I] labeled compound measured after 180 mins by gamma counter method; type: ADME, organism-based; details: in vivo, 3 h; outline: as §1
[6] = Biodistribution in stomach of BALB/c nu/nu mouse xenografted with human MDA-MB-231 cells at 7.4 kBq, iv using [125I] labeled compound measured after 60 mins by gamma counter method; type: ADME, organism-based; details: in vivo, 1 h; outline: as §1
[7] = Biodistribution in stomach of BALB/c nu/nu mouse xenografted with human MDA-MB-231 cells at 7.4 kBq, iv using [125I] labeled compound measured after 180 mins by gamma counter method; type: ADME, organism-based; details: in vivo, 3 h; outline: as §1
[8] = Biodistribution in lung of BALB/c nu/nu mouse xenografted with human MDA-MB-231 cells at 7.4 kBq, iv using [125I] labeled compound measured after 180 mins by gamma counter method; type: ADME, organism-based; details: in vivo, 3 h; outline: as §1
[9] = Biodistribution in intestine of BALB/c nu/nu mouse xenografted with human MDA-MB-231 cells at 7.4 kBq, iv using [125I] labeled compound measured after 60 mins by gamma counter method; type: ADME, organism-based; details: in vivo, 1 h; outline: as §1
[10] = Biodistribution in blood of BALB/c nu/nu mouse xenografted with human MDA-MB-231 cells at 7.4 kBq, iv using [125I] labeled compound measured after 60 mins by gamma counter method; type: ADME, organism-based; details: in vivo, 1 h; outline: as §1
[11] = Biodistribution in kidney of BALB/c nu/nu mouse xenografted with human MDA-MB-231 cells at 7.4 kBq, iv using [125I] labeled compound measured after 30 mins by gamma counter method; type: ADME, organism-based; details: in vivo, 0.5 h; outline: as §1
[12] = Biodistribution in pancreas of BALB/c nu/nu mouse xenografted with human MDA-MB-231 cells at 7.4 kBq, iv using [125I] labeled compound measured after 30 mins by gamma counter method; type: ADME, organism-based; details: in vivo, 0.5 h; outline: as §1
[13] = Biodistribution in pancreas of BALB/c nu/nu mouse xenografted with human MDA-MB-231 cells at 7.4 kBq, iv using [125I] labeled compound measured after 180 mins by gamma counter method; type: ADME, organism-based; details: in vivo, 3 h; outline: as §1
[14] = Biodistribution in kidney of BALB/c nu/nu mouse xenografted with human MDA-MB-231 cells at 7.4 kBq, iv using [125I] labeled compound measured after 60 mins by gamma counter method; type: ADME, organism-based; details: in vivo, 1 h; outline: as §1
[15] = Biodistribution in brain of BALB/c nu/nu mouse xenografted with human MDA-MB-231 cells at 7.4 kBq, iv using [125I] labeled compound measured after 180 mins by gamma counter method; type: ADME, organism-based; details: in vivo, 3 h; outline: as §1
[16] = Biodistribution in brain of BALB/c nu/nu mouse xenografted with human MDA-MB-231 cells at 7.4 kBq, iv using [125I] labeled compound measured after 30 mins by gamma counter method; type: ADME, organism-based; details: in vivo, 0.5 h; outline: as §1
[17] = Biodistribution in liver of BALB/c nu/nu mouse xenografted with human MDA-MB-231 cells at 7.4 kBq, iv using [125I] labeled compound measured after 180 mins by gamma counter method; type: ADME, organism-based; details: in vivo, 3 h; outline: as §1
[18] = Biodistribution in intestine of BALB/c nu/nu mouse xenografted with human MDA-MB-231 cells at 7.4 kBq, iv using [125I] labeled compound measured after 180 mins by gamma counter method; type: ADME, organism-based; details: in vivo, 3 h; outline: as §1
[19] = Biodistribution in tumor of BALB/c nu/nu mouse xenografted with human MDA-MB-231 cells at 7.4 kBq, iv using [125I] labeled compound measured after 30 mins by gamma counter method; type: ADME, organism-based, Neoplasm; details: in vivo, 0.5 h; outline: as §1
[20] = Biodistribution in pancreas of BALB/c nu/nu mouse xenografted with human MDA-MB-231 cells at 7.4 kBq, iv using [125I] labeled compound measured after 60 mins by gamma counter method; type: ADME, organism-based; details: in vivo, 1 h; outline: as §1
[21] = Biodistribution in intestine of BALB/c nu/nu mouse xenografted with human MDA-MB-231 cells at 7.4 kBq, iv using [125I] labeled compound measured after 30 mins by gamma counter method; type: ADME, organism-based; details: in vivo, 0.5 h; outline: as §1
[22] = Biodistribution in blood of BALB/c nu/nu mouse xenografted with human MDA-MB-231 cells at 7.4 kBq, iv using [125I] labeled compound measured after 180 mins by gamma counter method; type: ADME, organism-based; details: in vivo, 3 h; outline: as §1
[23] = Biodistribution in brain of BALB/c nu/nu mouse xenografted with human MDA-MB-231 cells at 7.4 kBq, iv using [125I] labeled compound measured after 60 mins by gamma counter method; type: ADME, organism-based; details: in vivo, 1 h; outline: as §1
[24] = Biodistribution in liver of BALB/c nu/nu mouse xenografted with human MDA-MB-231 cells at 7.4 kBq, iv using [125I] labeled compound measured after 30 mins by gamma counter method; type: ADME, organism-based; details: in vivo, 0.5 h; outline: as §1
[25] = Biodistribution in blood of BALB/c nu/nu mouse xenografted with human MDA-MB-231 cells at 7.4 kBq, iv using [125I] labeled compound measured after 30 mins by gamma counter method; type: ADME, organism-based; details: in vivo, 0.5 h; outline: as §1
[26] = Biodistribution in spleen of BALB/c nu/nu mouse xenografted with human MDA-MB-231 cells at 7.4 kBq, iv using [125I] labeled compound measured after 60 mins by gamma counter method; type: ADME, organism-based; details: in vivo, 1 h; outline: as §1
[27] = Biodistribution in heart of BALB/c nu/nu mouse xenografted with human MDA-MB-231 cells at 7.4 kBq, iv using [125I] labeled compound measured after 30 mins by gamma counter method; type: ADME, organism-based; details: in vivo, 0.5 h; outline: as §1
[28] = Biodistribution in stomach of BALB/c nu/nu mouse xenografted with human MDA-MB-231 cells at 7.4 kBq, iv using [125I] labeled compound measured after 30 mins by gamma counter method; type: ADME, organism-based; details: in vivo, 0.5 h; outline: as §1
[29] = Biodistribution in tumor of BALB/c nu/nu mouse xenografted with human MDA-MB-231 cells at 7.4 kBq, iv using [125I] labeled compound measured after 180 mins by gamma counter method; type: ADME, organism-based, Neoplasm; details: in vivo, 3 h; outline: as §1
[30] = Biodistribution in spleen of BALB/c nu/nu mouse xenografted with human MDA-MB-231 cells at 7.4 kBq, iv using [125I] labeled compound measured after 180 mins by gamma counter method; type: ADME, organism-based; details: in vivo, 3 h; outline: as §1
[31] = Biodistribution in lung of BALB/c nu/nu mouse xenografted with human MDA-MB-231 cells at 7.4 kBq, iv using [125I] labeled compound measured after 30 mins by gamma counter method; type: ADME, organism-based; details: in vivo, 0.5 h; outline: as §1
[32] = Biodistribution in heart of BALB/c nu/nu mouse xenografted with human MDA-MB-231 cells at 7.4 kBq, iv using [125I] labeled compound measured after 180 mins by gamma counter method; type: ADME, organism-based; details: in vivo, 3 h; outline: as §1
[33] = Biodistribution in liver of BALB/c nu/nu mouse xenografted with human MDA-MB-231 cells at 7.4 kBq, iv using [125I] labeled compound measured after 60 mins by gamma counter method; type: ADME, organism-based; details: in vivo, 1 h; outline: as §1
[34] = Biodistribution in tumor of BALB/c nu/nu mouse xenografted with human MDA-MB-231 cells at 7.4 kBq, iv using [125I] labeled compound measured after 60 mins by gamma counter method; type: ADME, organism-based, Neoplasm; details: in vivo, 1 h; outline: as §1
[35] = Biodistribution in muscle of BALB/c nu/nu mouse xenografted with human MDA-MB-231 cells at 7.4 kBq, iv using [125I] labeled compound measured after 30 mins by gamma counter method; type: ADME, organism-based, Muscle tissue; details: in vivo, 0.5 h; outline: as §1
[36] = Biodistribution in muscle of BALB/c nu/nu mouse xenografted with human MDA-MB-231 cells at 7.4 kBq, iv using [125I] labeled compound measured after 60 mins by gamma counter method; type: ADME, organism-based, Muscle tissue; details: in vivo, 1 h; outline: as §1

Drug uptake [1]: 0.53 % ID/g | Drug uptake [2]: 0.33 % ID/g | Drug uptake [3]: 1.43 % ID/g | Drug uptake [4]: 2.27 % ID/g | Drug uptake [5]: 1.22 % ID/g | Drug uptake [6]: 5.33 % ID/g | Drug uptake [7]: 6.21 % ID/g | Drug uptake [8]: 1.35 % ID/g | Drug uptake [9]: 25.3 % ID/g | Drug uptake [10]: 0.72 % ID/g | Drug uptake [11]: 3.02 % ID/g | Drug uptake [12]: 2.22 % ID/g | Drug uptake [13]: 0.61 % ID/g | Drug uptake [14]: 1.5 % ID/g | Drug uptake [15]: 0.05 % ID/g | Drug uptake [16]: 0.07 % ID/g | Drug uptake [17]: 5.68 % ID/g | Drug uptake [18]: 21.5 % ID/g | Drug uptake [19]: 0.51 % ID/g | Drug uptake [20]: 0.55 % ID/g | Drug uptake [21]: 10.1 % ID/g | Drug uptake [22]: 0.99 % ID/g | Drug uptake [23]: 0.06 % ID/g | Drug uptake [24]: 16.3 % ID/g | Drug uptake [25]: 1.36 % ID/g | Drug uptake [26]: 1.1 % ID/g | Drug uptake [27]: 0.84 % ID/g | Drug uptake [28]: 3.54 % ID/g | Drug uptake [29]: 0.65 % ID/g | Drug uptake [30]: 0.71 % ID/g | Drug uptake [31]: 2.25 % ID/g | Drug uptake [32]: 0.51 % ID/g | Drug uptake [33]: 10.01 % ID/g | Drug uptake [34]: 0.63 % ID/g | Drug uptake [35]: 0.42 % ID/g | Drug uptake [36]: 0.29 % ID/g
Structure (SMILES): CCCN1CCC(C(=O)N(C)Cc2cc(Cl)cc(-c3cc(-c4cc(C(F)(F)F)ccc4[125I])c(C#N)c(=O)[nH]3)c2O)CC1
